Results reported in paper PMC4474499 (Science Advances, 2015).
Entries after “also recorded” stand apart in the source; their conditions may differ. Blank lines part the entries; values can stand above or below the molecule they belong to. Non-standard residues stand in square brackets, D forms with d. No end group written: not given here. Pam3Cys = Cys carrying the Pam3 acyl chains of Pam3CSK4

B1: human TLR1 protein, purified extracellular domain (receptor, UniProt Q15399 25-580, looked up)
chain: SEFLVDRSKNGLIHVPKDLSQKTTILNISQNYISELWTSDILSLSKLRILIISHNRIQYLDISVFKFNQELEYLDLSHNKLVKISCHPTVNLKHLDLSFNAFDALPICKEFGNMSQLKFLGLSTTHLEKSSVLPIAHLNISKVLLVLGETYGEKEDPEGLQDFNTESLHIVFPTNKEFHFILDVSVKTVANLELSNIKCVLEDNKCSYFLSILAKLQTNPKLSNLTLNNIETTWNSFIRILQLVWHTTVWYFSISNVKLQGQLDFRDFDYSGTSLKALSIHQVVSDVFGFPQSYIYEIFSNMNIKNFTVSGTRMVHMLCPSKISPFLHLDFSNNLLTDTVFENCGHLTELETLILQMNQLKELSKIAEMTTQMKSLQQLDISQNSVSYDEKKGDCSWTKSLLSLNMSSNILTDTIFRCLPPRIKVLDLHSNKIKSIPKQVVKLEALQELNVAFNSLTDLPGCGSFSSLSVLIIDHNSVSHPSADFFQSCQKMRSIKAGDNPFQCTCELGEFVKNIDQVSSEVLEGWPDSYKCDYPESYRGTLLKDFHMSELSCNIT

Columns and labels:
[1] = biological target: TLR1/2 complex (Homo sapiens, UniProt O60603+Q15399); test: Fluorescence anisotropy competition with Rho-Pam3; format: binding; conditions: up to 10 μM
Procedure, shortened: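 Equal amounts of TLR1 and TLR2 (4 μl each of 10 μM stocks) added to Rho-Pam3CSK4 in PBS pH 7.4 and held 30 min. Serial test-compound concentrations then incubated with the complex 30 min at RT. Fluorescence anisotropy read at 25°C (ex 549/em 566 nm). An analog served as negative control; IC50 derived from the titration.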

[2] = biological target: human TLR2 (Homo sapiens, UniProt O60603+Q15399); test: SEAP reporter gene detection assay in HEK-Blue hTLR2 cells; format: cell-based
Procedure, shortened: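 HEK-Blue hTLR2 cells (SEAP reporter), 4 × 10^4/well, grown 24 h. Then 24 h in Opti-MEM/0.5% FBS with compounds at 0–50 μM or 0–100 μM. Pam3CSK4 (0–66 nM) used as reference agonist. Supernatant heat-treated 30 min at 65°C, cooled, mixed with SEAP buffer and CSPD substrate; luminescence read after 20 min.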

[3] = system: NF-κB; test: U937 NF-κB–GFP reporter assay; format: cell-based, human; conditions: 20 μM (GA even up to 100 μM), U937 cells
[4] = biological target: hTLR1 and hTLR2 (Homo sapiens, UniProt O60603+Q15399); test: SEC-LS assay of TLR1/2 heterodimer formation; format: biochemical; conditions: CU-T12-9 0 to 40 μM or Pam3CSK4 260 nM (400 ng/ml)
Procedure, shortened: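 Human TLR2 in PBS pH 7.4 preincubated 2 h at RT with test compound or Pam3CSK4. Equimolar hTLR1 then added (final about 10 μM each) for 2 h at 37°C. Both proteins were baculovirus/insect-cell products. Samples filtered (0.1 μm) and run on size-exclusion column in PBS at 1 ml/min. Detection by in-line multi-angle light scattering, refractive index and UV.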

[5] = system: Raw 264.7 cells; test: Quantitative RT-PCR of mRNA levels in Raw 264.7 macrophage cells; format: cell-based, mouse
Procedure, shortened: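 RAW 264.7 cells, 1 × 10^6/well, grown 24 h, then given fresh RPMI 1640. Exposed to test compound, or 33 nM (50 ng/ml) Pam3CSK4, for 0, 2, 8 or 24 h. Cells washed in cold PBS and frozen. Total RNA extracted (RNeasy) for qRT-PCR. Fold change calculated by ΔΔCt versus DMSO-treated cells, means ± SD.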

[6] = system: Raw 264.7 cells; test: In vitro NO activation assay for Raw 264.7 cells; format: cell-based, mouse; conditions: Raw 264.7 macrophage cells, 1 µM CU-T12-9
Procedure, shortened: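 RAW 264.7 cells, 80,000/well, grown 24 h. Non-adherent cells removed; medium changed to unsupplemented RPMI 1640. Treated 24 h with test compound, or 66 nM (100 ng/ml) Pam3CSK4 as control. Supernatant reacted 15 min in the dark with 2,3-diaminonaphthalene in HCl, quenched with NaOH. Fluorescence read at ex 365/em 450 nm; nitrite calculated from a standard curve.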

[7] = system: NF-κB; test: Triptolide inhibition of CU-T12-9–induced SEAP signaling in HEK-Blue hTLR2 cells; format: cell-based, human
[8] = biological target: B1; test: fluorescence polarisation
[9] = biological target: TLR1/TLR2 complex (equimolar mixture of purified hTLR1 and hTLR2) (human, UniProt Q15399 25-580; O60603 21-588); test: fluorescence polarisation
[10] = biological target: human TLR2 protein, purified extracellular domain (human, UniProt O60603 21-588); test: fluorescence polarisation
[11] = biological target: the molecule itself; test: SEC-MALS

Chain of human TLR2 (O60603 21-784): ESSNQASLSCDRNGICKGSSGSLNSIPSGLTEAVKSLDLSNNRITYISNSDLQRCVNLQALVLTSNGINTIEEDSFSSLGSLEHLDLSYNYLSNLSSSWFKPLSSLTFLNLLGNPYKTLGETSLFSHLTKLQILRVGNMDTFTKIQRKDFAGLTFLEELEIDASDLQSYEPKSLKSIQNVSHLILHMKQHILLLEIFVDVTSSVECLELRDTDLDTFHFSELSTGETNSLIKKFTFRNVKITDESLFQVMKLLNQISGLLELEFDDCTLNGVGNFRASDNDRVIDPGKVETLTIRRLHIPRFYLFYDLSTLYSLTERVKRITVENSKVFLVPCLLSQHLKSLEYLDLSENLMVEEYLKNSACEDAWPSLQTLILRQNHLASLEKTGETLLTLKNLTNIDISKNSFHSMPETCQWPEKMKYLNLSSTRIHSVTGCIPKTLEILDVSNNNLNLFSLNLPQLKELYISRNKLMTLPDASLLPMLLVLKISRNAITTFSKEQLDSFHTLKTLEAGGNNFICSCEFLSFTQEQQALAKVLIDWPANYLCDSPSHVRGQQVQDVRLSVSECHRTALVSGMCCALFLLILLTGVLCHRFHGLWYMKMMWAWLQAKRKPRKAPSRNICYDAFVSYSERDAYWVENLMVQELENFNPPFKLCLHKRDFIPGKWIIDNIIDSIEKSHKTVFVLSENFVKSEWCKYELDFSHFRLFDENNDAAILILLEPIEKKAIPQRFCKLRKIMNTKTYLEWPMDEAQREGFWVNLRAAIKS
Chain of human TLR2 (Q15399 25-786): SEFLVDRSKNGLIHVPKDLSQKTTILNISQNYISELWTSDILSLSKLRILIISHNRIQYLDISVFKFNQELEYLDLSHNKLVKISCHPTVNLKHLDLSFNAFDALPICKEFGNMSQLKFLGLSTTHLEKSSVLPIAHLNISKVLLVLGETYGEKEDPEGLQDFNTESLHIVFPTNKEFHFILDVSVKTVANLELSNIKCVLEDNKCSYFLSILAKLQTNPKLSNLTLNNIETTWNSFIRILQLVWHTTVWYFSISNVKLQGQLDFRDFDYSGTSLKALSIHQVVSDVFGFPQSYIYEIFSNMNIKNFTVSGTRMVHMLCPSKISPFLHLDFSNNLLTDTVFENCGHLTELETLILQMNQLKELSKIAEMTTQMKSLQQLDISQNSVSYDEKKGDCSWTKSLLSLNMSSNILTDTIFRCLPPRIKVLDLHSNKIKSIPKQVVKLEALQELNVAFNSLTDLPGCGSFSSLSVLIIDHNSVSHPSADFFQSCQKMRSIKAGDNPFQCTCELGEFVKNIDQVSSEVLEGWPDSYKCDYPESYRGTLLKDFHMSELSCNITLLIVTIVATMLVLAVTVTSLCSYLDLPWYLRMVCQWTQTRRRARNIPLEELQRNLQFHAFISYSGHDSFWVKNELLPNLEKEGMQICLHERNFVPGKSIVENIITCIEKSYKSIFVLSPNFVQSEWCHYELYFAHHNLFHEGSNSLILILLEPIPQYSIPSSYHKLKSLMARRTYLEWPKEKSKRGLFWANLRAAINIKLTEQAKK
Chain of TLR1/2 complex (O60603 21-588 limits assumed, one chain of several): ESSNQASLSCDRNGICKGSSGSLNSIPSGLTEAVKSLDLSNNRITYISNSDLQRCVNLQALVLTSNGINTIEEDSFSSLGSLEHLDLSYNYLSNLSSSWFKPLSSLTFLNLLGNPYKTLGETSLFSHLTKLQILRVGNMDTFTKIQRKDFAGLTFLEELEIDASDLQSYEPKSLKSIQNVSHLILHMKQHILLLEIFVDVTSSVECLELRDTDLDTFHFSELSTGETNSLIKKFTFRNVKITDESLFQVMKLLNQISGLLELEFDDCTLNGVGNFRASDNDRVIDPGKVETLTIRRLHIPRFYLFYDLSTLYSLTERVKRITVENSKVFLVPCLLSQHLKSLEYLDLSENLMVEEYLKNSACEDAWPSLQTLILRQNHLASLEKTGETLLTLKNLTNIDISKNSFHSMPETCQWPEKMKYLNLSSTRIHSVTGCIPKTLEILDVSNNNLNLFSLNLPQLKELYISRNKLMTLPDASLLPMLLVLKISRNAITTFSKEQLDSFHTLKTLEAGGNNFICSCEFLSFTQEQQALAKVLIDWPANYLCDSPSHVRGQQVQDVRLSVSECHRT
Chain of hTLR1 and hTLR2 (O60603 21-588 limits assumed, one chain of several): as above
Chain of TLR1/TLR2 complex (equimolar mixture of purified hTLR1 and hTLR2) (O60603 21-588, chain 2 of 2, one chain of several): as the sequence (O60603 21-588 limits assumed, one chain of several) above
Chain of human TLR2 protein, purified extracellular domain (O60603 21-588): as the sequence (O60603 21-588 limits assumed, one chain of several) above

Molecule: CNc1ccc(C(=O)O)cc1-n1cnc(-c2ccc(C(F)(F)F)cc2)c1 [Compound T12-29]
inhibition of Rho-Pam3 binding to TLR1/TLR2 [1]: no competitive binding; also recorded: negligible inhibition

decrease in potency compared with CU-T12-9 ([2]; –CF3 at R1): four times
Molecule: CNc1ccc(C(F)(F)F)cc1-n1cnc(-c2ccc(C(F)(F)F)cc2)c1 [Compound 20]

SEAP activity at 100 μM ([2]; 100 μM, HEK-Blue hTLR2 cells): inactive
Molecule: CNc1ccc([N+](=O)[O-])cc1-n1cnc(-c2ccc(C(=O)O)cc2)c1 [Compound 19]

Molecule: CNc1ccc([N+](=O)[O-])cc1-n1cnc(-c2ccc([N+](=O)[O-])cc2)c1 [GA, N-methyl-4-nitro-2-(4-(4-nitrophenyl)-1H-imidazol-1-yl)aniline, reference compound]
NF-κB activation [3]: much lower NF-κB activation

increase in potency relative to GA (factor) ([2]; replacement of –NO2 at R3): 10
Molecule: CNc1ccc([N+](=O)[O-])cc1-n1cnc(-c2ccc(C#N)cc2)c1 [Compound 11]

TLR1/2 heterodimer formation [4]: promoted TLR1/2 heterodimerization
Molecule: Pam3CSK4 [reference compound]
time of highest TLR2 mRNA expression ([5]; 1 μM CU-T12-9 or 33 nM (50 ng/ml) Pam3CSK4, measured at 2, 8, 24 hours): 2 h
TNF mRNA expression ([5]; over time, maximal expression after 8 hours): increased
iNOS mRNA expression ([5]; over time, peaked at 24 hours): increased

SEAP agonist activity (in words) ([2]; HEK-Blue hTLR2 cells, nitro group switched from R3 to R4): completely abolished activity
Molecule: CNc1ccc([N+](=O)[O-])cc1-n1cnc(-c2cccc([N+](=O)[O-])c2)c1 [Compound 10]

Molecule: CCOC(=O)C1=CCCC[C@H]1S(=O)(=O)Nc1ccc(F)cc1Cl [TAK-242, reference compound]
inhibition of CU-T12-9 induced NO activation [6]: could not be influenced

Molecule: CC(C)[C@]12O[C@H]1[C@@H]1O[C@]13[C@]1(O[C@H]1C[C@H]1C4=C(CC[C@@]13C)C(=O)OC4)[C@@H]2O [Triptolide]
inhibition of CU-T12-9–induced SEAP signaling [7]: efficiently inhibit

Kd [8]: 41.6 ± 2.36 nM
Kd [9]: 35 ± 1.98 nM
Kd [10]: 125 ± 3.43 nM
Molecule: [Pam3Cys]SKKKK (also: rhodamine label, site not given here) [rhodamine-labeled Pam3CSK4]

Molecule: B1
stoichiometry N [11]: 2
